Common to all, as to format: functional, organism-based
For test [1], the species on record is Mus musculus. As to the kind of experiment: Tested for the inhibition of DNA synthesis against cu-blenoxane at 80 nm of drug/mg of cell protein in mice. More on the design: scale not given: the % may be the effect or the level left. Put shortly: (§1)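 Ehrlich ascites cells from a donor mouse, in fresh MEM at 5 × 10⁶ cells/mL, were exposed to drug for 60 min at 37 °C with gentle shaking. They were then washed once, resuspended in fresh MEM and given [³H]thymidine (final thymidine about 8.6 × 10⁻⁸ M) for 20 min. DNA synthesis was read as perchloric acid-precipitable label. Values are % of control ± SD over three trials.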

The species named for test [2] is Mus musculus. As to the kind of experiment: Tested for the thymidine uptake against cu-blenoxane at 10 nm of drug/mg of cell protein in mice. In a few lines:
as §1

Test [3] is filed under the species Mus musculus. The test is described as follows: Tested for the thymidine uptake against cu-blenoxane at 40 nm of drug/mg of cell protein in mice. In a few lines: as §1
The species entered for test [4] is Mus musculus. As to the kind of experiment: Tested for the thymidine uptake against cu-blenoxane at 80 nm of drug/mg of cell protein in mice. In a few lines: as §1
The species named for test [5] is Mus musculus. The test is described as follows: Tested for the inhibition of DNA synthesis against cu-blenoxane at 4 nm of drug/mg of cell protein in mice. Also on record: scale not given: the % may be the effect or the level left. Put shortly:
(§2)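 Culture-adapted Ehrlich cells were incubated 60 min with […] (4 nmol/mg cell protein) in the presence of serum. [³H]dThd incorporation into DNA was measured at the end of the 60 min. Values are expressed relative to untreated control.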

The species named for test [6] is Mus musculus. The test is described as follows: Tested for the thymidine uptake against cu-blenoxane at 4 nm of drug/mg of cell protein in mice.
The species named for test [7] is Mus musculus. As to the kind of experiment: Tested for the inhibition of DNA synthesis against cu-blenoxane at 40 nm of drug/mg of cell protein in mice. More on the design: scale not given: the % may be the effect or the level left. In a few lines: as §1
The species named for test [8] is Mus musculus. The test is described as follows: Tested for the inhibition of DNA synthesis against cu-blenoxane at 10 nm of drug/mg of cell protein in mice. More on the design: scale not given: the % may be the effect or the level left. In a few lines:
as §1

The species entered for test [9] is Mus musculus. The test is described as follows: Tested for the inhibition of DNA synthesis against blenoxane at 80 nm of drug/mg of cell protein in mice. Also on record: scale not given: the % may be the effect or the level left. Put shortly: as §1
Test [10] is filed under the species Mus musculus. As to the kind of experiment: Tested for the thymidine uptake against blenoxane at 4 nm of drug/mg of cell protein in mice.
Test [11] is filed under the species Mus musculus. As to the kind of experiment: Tested for the thymidine uptake against blenoxane at 40 nm of drug/mg of cell protein in mice. In a few lines:
as §1

The species entered for test [12] is Mus musculus. As to the kind of experiment: Tested for the inhibition of DNA synthesis against blenoxane at 4 nm of drug/mg of cell protein in mice. More on the design: scale not given: the % may be the effect or the level left. Put shortly:
as §2

The species named for test [13] is Mus musculus. As to the kind of experiment: Tested for the thymidine uptake against blenoxane at 10 nm of drug/mg of cell protein in mice. In a few lines:
as §1

The species named for test [14] is Mus musculus. As to the kind of experiment: Tested for the inhibition of DNA synthesis against blenoxane at 10 nm of drug/mg of cell protein in mice. More on the design: scale not given: the % may be the effect or the level left. In a few lines: as §1
The species entered for test [15] is Mus musculus. The test is described as follows: Tested for the inhibition of DNA synthesis against blenoxane at 40 nm of drug/mg of cell protein in mice. More on the design: scale not given: the % may be the effect or the level left. In a few lines: as §1
Test [16] is filed under the species Mus musculus. The test is described as follows: Tested for the thymidine uptake against blenoxane at 80 nm of drug/mg of cell protein in mice. In a few lines:
as §1

cu-blenoxane: the Control in the test listed under Mus musculus [1] worked out at 51.3%; in the test listed under Mus musculus [2], 83.5%; in the test listed under Mus musculus [3], 71.2%; in the test listed under Mus musculus [4], 68.4%; in the test filed under Mus musculus [5], 86.8%; in the test filed under Mus musculus [6], 94.9%. The Control in the test filed under Mus musculus [7] stood at 55.3%; in the test listed under Mus musculus [8] it was 61.5%.
For the substance BLEOMYCIN, the Control in the test filed under Mus musculus [9] was 40.1%; in the test filed under Mus musculus [10] it was 86%; in the test filed under Mus musculus [11], 69.8%; in the test filed under Mus musculus [12], 67.9%; in the test listed under Mus musculus [13], 79.1%; in the test listed under Mus musculus [14], 66.1%. Further, the results for the Control in the test filed under Mus musculus [15] and in the test listed under Mus musculus [16] were 56.4% and 61.9%, respectively.

The values above are taken from ChEMBL document CHEMBL1121571, “Cytotoxic and antitumor properties of bleomycin and several of its metal complexes” (J Med Chem, 1980).
